Data from ChEMBL document CHEMBL1158042, “Carneic acids A and B, chemotaxonomically significant antimicrobial agents from the xylariaceous ascomycete Hypoxylon carneum” (2006).
Values after ≈ are worked out from the molar mass of the structure shown. Starred links: 1 amine or outer side, 2 acyl side, 3 side chain; linkers in the order of their positions; H or OH if unused. Positions of bridges follow the written chain, without caps; N, C: chain ends. Non-standard residues stand in square brackets, D forms with d. Residues, ends and D or L forms follow the SMILES beside them. Chains are numbered I, II in the order given. Actinocin(1to9) = Cc1c2oc3c(C)ccc(C(=O)[*:2])c3nc-2c(C(=O)[*:1])c(N)c1=O; NMeV = CN[C@H](C(=O)O)C(C)C; Sar = CNCC(=O)O

Legend:
Format in all cases: functional
Bacillus subtilis = assay: Antimicrobial activity against Bacillus subtilis ATCC 6633 after 18 hrs; conditions: ATCC 6633, 18 h
Outline: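 Serial broth dilution in microtiter wells. Compounds in MeOH were dispensed and the solvent evaporated in vacuo. Inoculum came from an overnight nutrient broth culture, adjusted to 10⁵ cells per mL, in NB medium. Incubation was 18 h. MIC was read as the minimal inhibitory concentration.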

Penicillium griseofulvum = assay: Antimicrobial activity against Penicillium griseofulvum DSM 847 after 24 hrs; conditions: DSM 847, 24 h
Outline: (§1)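 Serial dilution in microtiter wells with YMG medium. Compounds in MeOH were dispensed and dried in vacuo. Spores were rinsed from well-grown 9-day-old YMG agar cultures with […], then adjusted to 10⁵ per mL. Concentrations ranged from 100 to 0.1 µg mL^-1 (eight levels). Incubation was 24 h. MIC was recorded.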

Stachybotrys chartarum = assay: Antimicrobial activity against Stachybotrys chartarum DSM 2144 after 24 hrs; conditions: DSM 2144, 24 h; outline: as §1
Mucor hiemalis = assay: Antimicrobial activity against Mucor hiemalis DSM 63298 after 24 hrs; conditions: DSM 63298, 24 h; outline: as §1
Yarrowia lipolytica = assay: Antimicrobial activity against Yarrowia lipolytica HT20after 24 hrs
Outline: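 Yeast tested by serial dilution in YMG medium. Compound films were left in wells after MeOH evaporation in vacuo. Inoculum came from an overnight YMG culture, adjusted to 10⁵ cells per mL. After 24 h incubation, the minimal inhibitory concentration was determined.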

Trichoderma harzianum = assay: Antimicrobial activity against Trichoderma harzianum ATCC 64870 after 24 hrs; conditions: ATCC 64870, 24 h; outline: as §1

Row | SMILES | MIC (Bacillus subtilis) | MIC (Penicillium griseofulvum) | MIC (Stachybotrys chartarum) | MIC (Mucor hiemalis) | MIC (Yarrowia lipolytica) | MIC (Trichoderma harzianum)
1 | Oc1cccc2c(-c3ccc(O)c4c(O)cccc34)ccc(O)c12 | 100 µg/mL (≈ 314 µM) | > 100 µg/mL | > 100 µg/mL | 100 µg/mL (≈ 314 µM) | > 100 µg/mL | > 100 µg/mL
2 | CC1=C[C@@H]2[C@@H]([C@@H](/C=C/C=C/C(=O)O)[C@H]1/C(C)=C/CO)[C@H](C)CC[C@H]2O [CARNEIC ACID B] | 50 µg/mL (≈ 144 µM) | 25 µg/mL (≈ 72.2 µM) | 25 µg/mL (≈ 72.2 µM) | 12.5 µg/mL (≈ 36.1 µM) | 25 µg/mL (≈ 72.2 µM) | 50 µg/mL (≈ 144 µM)
3 | Cc1c2oc3c(C)ccc(C(=O)N[C@@H]4C(=O)N[C@H](C(C)C)C(=O)N5CCC[C@H]5C(=O)N(C)CC(=O)N(C)[C@@H](C(C)C)C(=O)O[C@@H]4C)c3nc-2c(C(=O)N[C@@H]2C(=O)N[C@H](C(C)C)C(=O)N3CCC[C@H]3C(=O)N(C)CC(=O)N(C)[C@@H](C(C)C)C(=O)O[C@@H]2C)c(N)c1=O [DACTINOMYCIN] (I: T[dV]P[Sar][NMeV] / II: T[dV]P[Sar][NMeV]; ester I:1-I:C, II:1-II:C; linker I:N-II:N via Actinocin(1to9)) | > 100 µg/mL | 3.12 µg/mL (≈ 2.49 µM) | 3.12 µg/mL (≈ 2.49 µM) | 3.12 µg/mL (≈ 2.49 µM) | 6.25 µg/mL (≈ 4.98 µM) | 6.25 µg/mL (≈ 4.98 µM)
4 | CC(=O)OC/C=C/C1=CC2=C(CO1)C(=O)[C@](C)(O)[C@H](OC(=O)c1c(C)cc(O)cc1O)C2 [RUBIGINOSIN A] | 50 µg/mL (≈ 113 µM) | > 100 µg/mL | 100 µg/mL (≈ 225 µM) | 25 µg/mL (≈ 56.3 µM) | 100 µg/mL (≈ 225 µM) | > 100 µg/mL

Continued by falling MIC (Bacillus subtilis), values first:

Row | MIC (Bacillus subtilis) | MIC (Penicillium griseofulvum) | MIC (Stachybotrys chartarum) | MIC (Mucor hiemalis) | MIC (Yarrowia lipolytica) | MIC (Trichoderma harzianum) | SMILES
5 | 50 µg/mL (≈ 151 µM) | 12 µg/mL (≈ 36.3 µM) | 25 µg/mL (≈ 75.7 µM) | 12.5 µg/mL (≈ 37.8 µM) | 25 µg/mL (≈ 75.7 µM) | 50 µg/mL (≈ 151 µM) | C/C=C(\C)[C@H]1C(C)=C[C@@H]2[C@@H]([C@H]1/C=C/C=C/C(=O)O)[C@H](C)CC[C@H]2O [CARNEIC ACID A]
6 | 3.12 µg/mL (≈ 9.33 µM) | > 100 µg/mL | > 100 µg/mL | > 100 µg/mL | > 100 µg/mL | > 100 µg/mL | CC1(C)S[C@@H]2[C@H](NC(=O)Cc3ccccc3)C(=O)N2[C@H]1C(=O)O [PENICILLIN G]
